The list is not random: actives were taken first. Their share in the collection is about 1.6%.
Vif imaging: HIV Vif inhibition; HEK293T cells, Vif self-association by quenched fluorescence, imaging, 24 h; 0.35% of 340,000 active; inhibition, % at 7.49 µM; in the data active = inhibition above about 50%, passing the limit was not always enough; inconclusive = no clear call, values can overlap the other calls; inactive = below about 31%
A1 inh: inhibitors of the anti-apoptotic protein A1, read as caspase activation; caspase activation, % (concentration not given with the values); MEF A1-2A-BIM cells, Caspase-Glo 3/7 luminescence, 3 h; percent of clofoctol response, vehicle zero; AID 2462; 0.066% of 330,000 active;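 active = over half of replicate activation scores above 10%, or exactly half above 10 with the replicate mean above 10; inconclusive = replicate mean below 10 yet half the replicates above 10; inactive = over half of replicates below 10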
SR-BI uptake up: enhances SR-BI lipid uptake from DiI-HDL | CHO ldlA[mSR-BI] cells, DiI-HDL uptake fluorescence, 3 h; 100 = double the neutral-control signal | activation, % at 12.5 µM | 0.096% of 320,000 active;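 active = mean replicate activation of at least 60% and every replicate at or above 60%; inconclusive = mean or all-replicate condition met, but not both; inactive = mean below 60% and not all replicates reaching 60%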
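System: LDL receptor-deficient CHO ldlA cells overexpressing murine SR-BI | Timing: 3 h uptake period with compound, 37 °C | Medium: HEPES-buffered (25 mM, pH 7.4) F12 plus 0.5% BSA | Dosing: Single-point compound dose | Signal: Bottom-read fluorescence, 550/595 nm | Read-out: Retained DiI signal reflecting DiI-HDL uptake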
TAG inh: inhibitors of triacylglycerol accumulation; H9c2 cells, Nile Red lipid (TAG) fluorescence; cells loaded with 200 µM oleic acid; inhibition, % at 12.5 µM; 0.66% of 230,000 active;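 active = pattern-corrected inhibition of lipid staining of at least 50% with the nuclear-stain viability signal not falling by more than 50%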
SR-BI HDL uptake: mouse SR-BI HDL lipid transfer inhibition; Q61009; ldlA[mSR-BI] CHO cells, DiI-HDL uptake fluorescence, 3 h; inhibition, % at 12.5 µM; 0.96% of 320,000 active; AID 488896;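 active = mean replicate inhibition of at least 70% and a set share of replicates each scoring 70 or more; inconclusive = meets just one of the two criteria; inactive = fails both criteria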
Target sequence (Q61009 whole entry, looked up): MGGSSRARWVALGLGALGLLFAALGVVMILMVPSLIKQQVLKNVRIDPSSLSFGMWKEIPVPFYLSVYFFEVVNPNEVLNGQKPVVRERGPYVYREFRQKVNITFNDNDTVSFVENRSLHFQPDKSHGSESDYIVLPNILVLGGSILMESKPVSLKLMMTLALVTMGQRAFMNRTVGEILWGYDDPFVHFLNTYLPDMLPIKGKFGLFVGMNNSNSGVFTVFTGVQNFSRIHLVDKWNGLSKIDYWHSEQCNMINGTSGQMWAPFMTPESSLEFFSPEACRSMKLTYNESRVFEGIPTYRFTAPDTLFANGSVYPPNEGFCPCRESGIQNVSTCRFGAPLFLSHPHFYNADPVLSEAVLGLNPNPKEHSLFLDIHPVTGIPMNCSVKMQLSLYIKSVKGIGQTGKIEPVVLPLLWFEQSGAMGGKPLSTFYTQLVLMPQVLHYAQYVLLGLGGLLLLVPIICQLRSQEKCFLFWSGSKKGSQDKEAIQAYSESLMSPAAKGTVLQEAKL
DiI quench: counter-screen for SR-BI lipid transfer inhibitors: DiI fluorescence quenchers. cell-free DiI-HDL fluorescence quenching, 30 min. AID 540326. 20% of 470 active. AC50, µM (highest dose often 35 µM). shares compounds with SR-BI HDL uptake;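 active = quenching, a falling signal, with AC50 below a set limit tied to the top valid dose, actives reach about 32 µM in these data; inconclusive = no clear call, values can overlap the other calls; inactive = rising signal, and the rest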
Numbers stand for hits; 0 = inactive; ? = inconclusive; - = no result given.

SMILES	Vif imaging	A1 inh	SR-BI uptake up	TAG inh	SR-BI HDL uptake	DiI quench
O=C(CCCC(=O)N(CC(=O)NC1CCCC1)C1CCCC1)Nc1ccccn1	0	0	0	-	?	0
CCOc1ccc(NC(=O)CN2CCN(CC(=O)Nc3ccc(C(=O)OC)cc3)CC2)cc1	0	0	0	0	80.8	0
CC(C(=O)NC1CCCC1)N(C(=O)Cn1nnc(-c2ccc(F)cc2)n1)c1ccccc1F (configuration not stated)	0	0	0	-	0	-
CCOC(=O)C(C)(C)Sc1nc2c(cnn2-c2ccc(F)cc2)c(=O)[nH]1	0	0	0	-	76.6	0
COc1cc([N+](=O)[O-])ccc1NC(=O)NCC1CCN(Cc2ccc(Cl)cc2)CC1	0	0	0	-	82.8	0
C/C=C/COC(=O)c1[nH]c2c(c1C)C(=O)CC(c1ccco1)C2 (configuration not stated)	0	0	0	0	77.8	0
CC(=O)c1ccc(N2CCN(C(=O)c3cc(-c4cccnc4)nc4ccc(Br)cc34)CC2)cc1	0	0	0	0	0	0
COc1ccc(C2C(C#N)=C(N)N(c3ccccc3C#N)C3=C2C(=O)CCC3)cc1CN1CCCC1 (configuration not stated)	0	0	0	-	0	0
Cc1ccc(CNC(=O)c2ccc(N3CCC4(CC3)CC(c3cccc(Br)c3)=NO4)c([N+](=O)[O-])c2)cc1	-	0	0	-	80.8	0
Oc1[nH]c2ccccc2c1N=Nc1nc2ccccc2s1	0	0	0	-	0	-
CN(C(=O)COc1ncnc2sccc12)C1CCCCC1	0	0	0	0	0	-
O=C(Nc1cccc([N+](=O)[O-])c1)c1ccc2ccccc2c1O	0	0	0	-	0	-
CCSCC1COC(c2cccn2Cc2ccc(C)cc2)=N1 (configuration not stated)	0	0	0	0	?	0
CCCCN(C)c1c(C)nc2ccc(C(=O)NCCc3c[nH]c4ccccc34)cn12	0	-	-	0	-	-
CN(C(=O)COn1nnc2ccc(S(=O)(=O)N3CCOCC3)cc21)c1ccccc1	0	0	0	0	0	0
CCCC(=O)Nc1ccc(Cl)c(NC(=O)c2cccc(OC)c2)c1	0	0	0	0	77.8	0
COC(=O)N/N=C/c1ccc(-c2cc(Cl)cc(Cl)c2)o1	0	0	0	-	0	-
Cc1cc(C)n(CC(=O)NC2CCCc3c2cnn3-c2ccc(C)c(C)c2)n1 (configuration not stated)	0	0	0	-	?	0
Cc1ccc(Sc2nc(-c3ccccc3)nnc2C(F)(F)F)cc1	0	-	0	-	?	0
O=c1[nH]c2cccc(F)c2n2cccc12	0	0	0	-	0	-
CCOC(=O)C1=C(C)NC(=S)NC1c1ccc(OCC(=O)N2CCCCCC2)c(OC)c1 (configuration not stated)	0	0	0	-	?	-
Cc1ccsc1-c1nc(-c2ccccc2)c(-c2ccccc2)[nH]1	0	0	0	0	71.3	32.3µM
CN1CCc2ccc(NC(=O)c3ccc(C(F)(F)F)cc3)cc2C1	0	0	0	0	82.4	0
CC(C)CN(CC(C)C)C(=O)COn1nnc2ccc(S(=O)(=O)N3CCOCC3)cc21	0	0	0	0	70.4	0
CC(CNc1nc2ccccc2n2cnnc12)c1ccccc1 (configuration not stated)	0	0	0	-	0	-
SMILES	Vif imaging	A1 inh	SR-BI uptake up	TAG inh	SR-BI HDL uptake	DiI quench
O=C(CSc1nnc(-c2ccc(O)cc2)n1Cc1ccccc1)NNC(=O)c1ccc(Br)cc1	0	0	0	-	0	-
COc1ccc(C2=NOC(C(=O)N3CCCc4ccccc43)C2)cc1 (configuration not stated)	0	?	0	-	0	-
CC(=NNC(=S)N(Cc1ccccn1)Cc1ccccn1)c1cnccn1	0	-	0	0	0	-
O=C(N[C@@H]1C/C=C\C[C@H](CC(=O)N(CCO)Cc2ccccc2)C(=O)NC[C@@H](c2ccccc2)OC1=O)OCC1c2ccccc2-c2ccccc21	0	0	0	0	85.4	0
CC(=O)Oc1ccc(C(=O)Nc2cc(NC(=O)c3ccc(OC(C)=O)cc3)cc(C(=O)NC(C)(C)C)c2)cc1	0	0	0	-	0	0
COc1ccc(-c2ccc(CO)o2)cc1N	0	0	0	0	0	-
CCN(CC)S(=O)(=O)c1cc(NC(=O)Cc2ccc(S(=O)(=O)N3CCOCC3)s2)ccc1Cl	0	-	0	0	0	-
CNc1nc(-c2ccc3c(c2)CCN3C(=O)c2ccccc2F)c(C)s1	0	0	0	0	0	0
COc1cc(OC)cc(C(=O)N[C@H](C(=O)Nc2nc(-c3cc(OC)ccc3OC)cs2)C(C)C)c1	0	0	0	0	?	0
CCCCc1ccc(S(=O)(=O)NC(=O)C2(C)CCN2C(=O)CCc2cccs2)cc1 (configuration not stated)	0	-	-	0	-	-
CN(C)c1ccc(N2C(=NC(=O)c3ccccc3)SC3CS(=O)(=O)CC32)cc1 (configuration not stated)	0	0	0	-	0	-
O=C(CN(C(=O)Cn1nnc(-c2ccc(F)cc2)n1)C1CCCC1)NC1CCCC1	67	0	0	-	94	0
CSCCC(NC(=O)COc1ccccc1)C(=O)N1CCOCC1 (configuration not stated)	0	0	0	0	0	-
Cc1cc(C)n(-c2ccc(C(=O)Nc3cccc(S(=O)(=O)N(C)C)c3)cc2)n1	0	0	0	0	0	-
CC(C)(C)OC(=O)N1CSC[C@H]1C(=O)NC[C@H](CC(=O)O)c1ccc(Cl)cc1	0	0	0	-	78	0
CCCN(CC(=O)NC(=O)NCc1ccccc1)CC(=O)Nc1ccc(F)c(F)c1F	-	-	-	0	-	-
O=C(NCCN1CCOCC1)c1cccc(NS(=O)(=O)c2ccc(Br)cc2)c1	0	0	0	0	0	-
Cc1ccc(/C=C/C(=O)Nc2sc3c(c2C#N)CCCC3)o1	0	0	0	-	75.5	0
O=C(NCc1ccccc1)c1ccc(S(=O)(=O)N2CCCc3ccccc32)cc1	0	0	0	-	0	-
CCCC(=O)N1CCc2cc(-c3nc(N)sc3C)ccc21	0	0	0	0	74.6	0
Cc1sc(NC(=O)COc2ccccc2)c(C#N)c1-c1ccccc1	0	0	0	-	0	-
CCC(OC(=O)c1ccc(S(C)(=O)=O)c([N+](=O)[O-])c1)C(=O)NC1C2CC3CC(C2)CC1C3 (configuration not stated)	0	-	-	0	-	-
CCCCOc1ccc(C(=O)NNC(=O)C2C3C=CC(C3)C2C(=O)O)cc1 (configuration not stated)	0	0	0	0	0	-
Cc1cccc(NC(=O)C2(C)CC3c4ccccc4C2c2ccccc23)c1C (configuration not stated)	0	0	0	-	0	0
COc1ccc(OC)c2[nH]c(C(=O)N3CCC(C(=O)O)CC3)cc12	0	?	0	-	75	0
Cc1ccccc1OCC(=O)NNC(=O)CSc1nc(N)cc(N)n1	0	0	0	-	0	-
